Data on six compounds can be found in publication PMC6544545 (Nature microbiology, 2018).

Assay [1] relates to E. coli mutant strains. Description: Relative MIC measurement of mutant and evolved strains. The class given is cell-based, Escherichia coli.
Assay [2] has as its system E. coli K12 wild-type and antibiotic-resistant strains. Put plainly: Antibiotic-PGLA combination screen. The class given is cell-based, Escherichia coli. The note with it: Loewe additivity, EC90%. In a few lines: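 E. coli K12 BW25113 wild-type and 21 strains adapted to one of 10 antibiotics were tested. Single agents ran as 1.6-fold 8-step dilutions spanning 10.5x below to 2.6x above each strain's MIC, plus dilution series at 7 antibiotic:peptide ratios (7:1 to 1:7). Wells received 5×10^4 cells from overnight culture, then 24 h at 30°C, 300 rpm, OD600. Expected (Loewe) and measured EC90% gave CIr per ratio; CI is the mean of the 7 CIr values.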

Assay [3] concerns antibiotic-resistant bacteria. Description: Antibiotic MIC in the presence of subinhibitory PGLA. The format is cell-based, Escherichia coli. The note with it: tetracycline (TET) resistant strain; ½ MIC PGLA (MIC against the wild-type). In a few lines: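 Each level was tested alone and alongside MIC determination of the antibiotic the strain was adapted to. Growth with peptide alone was scored as growth rate.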

Assay [4] deals with wild-type E. coli. Put plainly: Experimental evolution of resistance followed by MIC measurement. The class given is cell-based, Escherichia coli.
The test system of assay [5] is 60 antibiotic-resistant Escherichia coli strains. The format is cell-based.
For assay [6], the system named is antibiotic-resistant E. coli strains. Put plainly: Membrane integrity measurement. The format is cell-based, Escherichia coli. The note with it: sensitive strains could not grow on medium with 6% bile acid. In a few lines: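 Bile acid sensitivity came from the high-throughput screen in MS medium. About 103 bacteria/ml were pin-inoculated and grown 24 h at 30°C, 300 rpm, with OD600 read once. Resistant strains ran in 4 replicates and wild-type in 12 on the same plate, and growth arrest was scored per well. Strains unable to grow with 6% bile acid were grouped as sensitive.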

Assay [7] deals with CAP18-resistant bacteria. Description: Susceptibility of CAP18-resistant evolved bacteria to antibiotics. The class given is cell-based. Particulars: preliminary results.

On to `O=C1CN(/N=C/c2ccc([N+](=O)[O-])o2)C(=O)N1` [nitrofurantoin], for which the “effect of ompC loss-of function mutation on susceptibility” value in assay [1] (ompC mutation inserted into wild-type E. coli) was “conferred resistance”. For Peptide Glycine-Leucine Amide [PGLA], the “interaction of PGLA with tetracycline (TET), wild-type strain” value in assay [2] (E. coli K12 wild-type, 0.86<CI<1.14 no interaction) is reported as “no interaction”. Moreover, the “interaction of PGLA with tetracycline (TET), tetracycline-resistant strain TET3” value in assay [2] (TET3, CI≤0.86 synergism) is on record as “strong synergism”. Besides, the “susceptibility of the marR single point mutant (marR*)” value in assay [1] (marR mutation in E. coli BW25113 or E. coli ATCC 25922) is given as “collateral sensitivity”. Also, in assay [3], the “growth rate reduction by the peptide applied alone” value is given as 40%. Also, in assay [4] (laboratory evolution, 160 generations), the “evolution of resistance to the peptide” value is on record as “marginal”. Besides, the “cross-resistance between PGLA and ciprofloxacin or tetracycline in evolved lines” value in assay [4] (laboratory-evolved lines) is recorded as “no substantial cross-resistance”. With “bactenecin 5 (RFRPPIRRPPIRPPFYPPFRPPIRPPIFPPIRPPFRPPLGPFP; Bactenecin-5; UniProt P19660 131-173, looked up) [BAC5]”, in assay [5] (tobramycin-resistant E. coli strains), the “interaction of tobramycin-resistant strains with the peptide” value was “cross-resistance rather than collateral sensitivity”. Turning to bile acid, in assay [6], the “percentage of antibiotic-resistant strains more susceptible than the wild-type” value stood at 75%. In the case of cecropin P1 [CP1], the “collateral sensitivity of antibiotic-resistant strains towards the peptide” value in assay [5] (60 laboratory-evolved antibiotic-resistant E. coli strains) is “rarely show collateral sensitivity”. “rabbit 18-kDa cationic antimicrobial protein [CAP18]”: the “consequence of evolving resistance to the peptide” value in assay [7] is reported as “collateral sensitivity to several conventional antibiotics”.
